Experimental data taken from ChEMBL document CHEMBL1154249, “Semisynthesis and biological evaluation of abietane-type diterpenes. Revision of the structure of rosmaquinone” (J Nat Prod, 2009).
pIC50: −log10 of the molar value. In brackets after ≈: the same amount, converted by molar mass.

Assays:
HEp-2 [1] = experiment: Cytotoxicity against human Hep2 cells at exponential phase of growth after 48 hrs by MTT assay; assay type: functional, cell-based; conditions: for pIC50: Homo sapiens, HEp-2, 48 h, read-out: IC50; for IC50: hep-2
Method in brief: (§1)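 Monolayers grown in DMEM with 5% fetal calf serum and penicillin-streptomycin at 37 °C, 5% CO2. 2×10^4 cells/well in lag or log phase were exposed for 48 h to a concentration series of compounds predissolved in DMSO. MTT formazan was dissolved in DMSO and read at 550 nm. IC50 taken from the curve; three independent experiments.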

HeLa [2] = experiment: Cytotoxicity against human HeLa cells at lag phase of growth after 48 hrs by MTT assay; assay type: functional, cell-based; conditions: for pIC50: Homo sapiens, HeLa, 48 h, read-out: IC50; for IC50: hela; method in brief: as §1
Pseudomonas aeruginosa = experiment: Antibacterial activity against Pseudomonas aeruginosa AK958 after 24 hrs by broth dilution assay; assay type: functional; conditions: AK958, 24 h
Method in brief: (§2)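 Microdilution in nutrient broth at 37 °C, about (1-5) × 10^5 cfu/mL inoculum, compounds in DMSO (≤1% v/v, matched DMSO controls), in triplicate. Growth followed by OD550. Wells without visible growth after 24 h on a rotary shaker were subcultured in duplicate onto nutrient agar and colonies counted after overnight incubation. MIC is the lowest concentration inhibiting growth at 24 h.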

Vero [3] = experiment: Cytotoxicity against african green monkey Vero cells at lag phase of growth after 48 hrs by MTT assay; assay type: cell-based, Chlorocebus sabaeus; conditions: for pIC50: Chlorocebus sabaeus, Vero, 48 h, read-out: IC50; for IC50: vero; method in brief: as §1
Proteus mirabilis = experiment: Antibacterial activity against Proteus mirabilis CECT 170 after 24 hrs by broth dilution assay; assay type: functional; conditions: CECT 170, 24 h; method in brief: as §2
Salmonella = experiment: Antibacterial activity against Salmonella CECT 4569 after 24 hrs by broth dilution assay; assay type: functional; conditions: CECT 4569, 24 h; method in brief: as §2
Bacillus cereus = experiment: Antibacterial activity against Bacillus cereus ATCC 21772 after 24 hrs by broth dilution assay; assay type: functional
[4] = test system: Staphylococcus epidermidis; experiment: Antibacterial activity against Staphylococcus epidermidis ATCC 14990 after 24 hrs by broth dilution assay; assay type: functional; method in brief: as §2
Candida albicans = experiment: Antibacterial activity against Candida albicans CECT 1039 after 24 hrs by broth dilution assay
HEp-2 [5] = experiment: Cytotoxicity against human Hep2 cells at lag phase of growth after 48 hrs by MTT assay; assay type: functional, cell-based; conditions: for pIC50: Homo sapiens, HEp-2, 48 h, read-out: IC50; for IC50: hep-2; method in brief: as §1
[6] = test system: Mycolicibacterium smegmatis; experiment: Antibacterial activity against Mycobacterium smegmatis ATCC 19420 after 48 hrs by broth dilution assay; assay type: functional; conditions: ATCC 19420, 48 h
Method in brief: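 Brain heart infusion broth with 0.06% Tween 80, 37 °C on a rotary shaker, inoculum about (1-5) × 10^5 cfu/mL, DMSO ≤1% v/v with matched controls, in triplicate. OD550 monitored.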

MCF7 [7] = experiment: Cytotoxicity against human […] cells at exponential phase of growth after 48 hrs by MTT assay; assay type: functional, cell-based; conditions: for pIC50: Homo sapiens, MCF7, 48 h, read-out: IC50; for IC50: mcf7; method in brief: as §1
Escherichia coli = experiment: Antibacterial activity against Escherichia coli ATCC 9637 after 24 hrs by broth dilution assay; assay type: functional; conditions: ATCC 9637, 24 h; method in brief: as §2
MCF7 [8] = experiment: Cytotoxicity against human MCF7 cells at lag phase of growth after 48 hrs by MTT assay; assay type: functional, cell-based; conditions: for pIC50: Homo sapiens, MCF7, 48 h, read-out: IC50; for IC50: mcf7; method in brief: as §1
Enterococcus faecalis = experiment: Antibacterial activity against Enterococcus faecalis ATCC 29212 after 24 hrs by broth dilution assay; assay type: functional; conditions: ATCC 29212, 24 h
Method in brief: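 Microdilution in brain heart infusion broth, shaken at 37 °C, about (1-5) × 10^5 cfu/mL start, DMSO ≤1% v/v with matched controls, in triplicate. OD550 read. Clear wells at 24 h were subcultured in duplicate onto brain heart infusion agar and counted after overnight incubation. MIC is the lowest concentration giving growth inhibition.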

A549 [9] = experiment: Cytotoxicity against human A549 cells at exponential phase of growth after 48 hrs by MTT assay; assay type: functional, cell-based; conditions: for pIC50: Homo sapiens, A549, 48 h, read-out: IC50; for IC50: a549; method in brief: as §1
A549 [10] = experiment: Cytotoxicity against human A549 cells at lag phase of growth after 48 hrs by MTT assay; assay type: functional, cell-based; conditions: for pIC50: Homo sapiens, A549, 48 h, read-out: IC50; method in brief: as §1
Vero [11] = experiment: Cytotoxicity against african green monkey Vero cells at exponential phase of growth after 48 hrs by MTT assay; assay type: cell-based, Chlorocebus sabaeus; conditions: for pIC50: Chlorocebus sabaeus, Vero, 48 h, read-out: IC50; for IC50: vero; method in brief: as §1
Bacillus subtilis = experiment: Antibacterial activity against Bacillus subtilis ATCC 6051 after 24 hrs by broth dilution assay; assay type: functional
Staphylococcus aureus = experiment: Antibacterial activity against Staphylococcus aureus ATCC 6538 after 24 hrs by broth dilution assay; assay type: functional
HeLa [12] = experiment: Cytotoxicity against human HeLa cells at exponential phase of growth after 48 hrs by MTT assay; assay type: functional, cell-based; conditions: for pIC50: Homo sapiens, HeLa, 48 h, read-out: IC50; for IC50: hela; method in brief: as §1

SMILES | pIC50 (HEp-2 [1]) | pIC50 (HeLa [2]) | MIC (Pseudomonas aeruginosa) [µg/mL] | pIC50 (Vero [3]) | MIC (Proteus mirabilis) [µg/mL] | MIC (Salmonella) [µg/mL] | MI50 (Bacillus cereus) [µg/mL] | MIC [4] [µg/mL] | MIC (Candida albicans) [µg/mL] | pIC50 (HEp-2 [5]) | MIC [6] [µg/mL] | pIC50 (MCF7 [7]) | MIC (Escherichia coli) [µg/mL] | pIC50 (MCF7 [8]) | MIC (Enterococcus faecalis) [µg/mL] | pIC50 (A549 [9]) | pIC50 (Vero [11]) | MIC (Bacillus subtilis) [µg/mL] | MIC (Staphylococcus aureus) [µg/mL] | pIC50 (HeLa [12]) | further results
COC(=O)C1=C2C=C(C(C)C)COC2(O)[C@H]2OC(=O)[C@@]13CCCC(C)(C)[C@H]23 (some centres undefined) | < 4.22 | < 4.22 | > 40 | < 4.22 | > 40 | > 40 | >40 | >40 | >40 | < 4.22 | > 40 | 4.37 | > 40 | < 4.22 | > 40 | 4.40 | < 4.22 | >40 | >40 | < 4.22 | pIC50 (A549 [10]): < 4.22
C[C@H]1COc2c1cc1c(c2O)[C@@]23CCCC(C)(C)[C@@H]2C[C@@H]1OC3=O | < 4.22 | 4.25 | > 40 | < 4.22 | > 40 | > 40 | >40 | >40 | >40 | < 4.22 | > 40 | < 4.22 | > 40 | < 4.22 | > 40 | 4.29 | < 4.22 | >40 | >40 | 4.42 | pIC50 (A549 [10]): < 4.22
C[C@H]1COC2=C1C(=O)C1=C(C2=O)[C@@]23CCCC(C)(C)[C@@H]2C[C@@H]1OC3=O | 4.40 | 4.30 | > 40 | < 4.23 | > 40 | > 40 | >40 | >40 | >40 | < 4.23 | > 40 | 4.74 | > 40 | 4.48 | > 40 | 4.39 | < 4.23 | >40 | >40 | 4.76 | pIC50 (A549 [10]): < 4.23
Cc1coc2c1C(=O)C1=C(C2=O)[C@@]23CCCC(C)(C)[C@@H]2C[C@@H]1OC3=O |  | < 4.23 | > 40 | < 4.23 | > 40 | > 40 | >40 | >40 | >40 |  | > 40 | < 4.23 | > 40 | < 4.23 | > 40 | < 4.23 | < 4.23 | >40 | >40 | < 4.23 | pIC50 (A549 [10]): 4.31
CC(C)C1=CC2=C(C(=O)C1=O)[C@@]13CCCC(C)(C)[C@@H]1C[C@@H]2OC3=O | < 4.22 | < 4.22 | > 40 |  | > 40 | > 40 | >40 | >40 | >40 | < 4.22 | > 40 |  | > 40 |  | > 40 |  |  | >40 | >40 | 4.40 | 
CC(=O)OC[C@H](C)C1=C(OC(C)=O)C(O)C2=C(C1=O)[C@@H]1C[C@H]3C(C)(C)CCC[C@]23C(=O)O1 (some centres undefined) | < 4.35 | 4.47 | > 40 | < 4.35 | > 40 | > 40 | >40 | >40 | >40 | < 4.35 | > 40 | < 4.35 | > 40 | < 4.35 | > 40 |  | < 4.35 | >40 | >40 | 4.39 | 
COc1c2c(c(O)c3c1[C@@H](C)CO3)[C@@]13CCCC(C)(C)[C@@H]1C[C@@H]2OC3=O |  |  | > 40 |  | > 40 | > 40 | >40 | >40 | >40 |  | > 40 |  | > 40 |  | > 40 |  |  | >40 | >40 |  | IC50 (HEp-2 [1]): Not Active; IC50 (HeLa [2]): Not Active; IC50 (Vero [3]): Not Active; IC50 (HEp-2 [5]): Not Active; IC50 (MCF7 [7]): Not Active; IC50 (MCF7 [8]): Not Active; IC50 (A549 [9]): Not Active; IC50 (Vero [11]): Not Active; IC50 (HeLa [12]): Not Active
COc1c(C(C)C)cc2c(c1OC)[C@@]13CCCC(C)(C)[C@@H]1[C@H](OC3=O)[C@@H]2OCc1ccccc1 |  |  | > 40 |  | > 40 | > 40 | >40 | >40 | >40 |  | > 40 |  | > 40 |  | > 40 |  |  | >40 | >40 |  | IC50 (HEp-2 [1]): Not Active; IC50 (HeLa [2]): Not Active; IC50 (Vero [3]): Not Active; IC50 (HEp-2 [5]): Not Active; IC50 (MCF7 [7]): Not Active; IC50 (MCF7 [8]): Not Active; IC50 (A549 [9]): Not Active; IC50 (A549 [10]; a549): Not Active; IC50 (Vero [11]): Not Active; IC50 (HeLa [12]): Not Active
COC(=O)C1=C(/C=C(\C(=O)OC)C(C)C)[C@@H]2C[C@H]3C(C)(C)CCC[C@]13C(=O)O2 |  |  | > 40 |  | > 40 | > 40 | >40 | >40 | >40 |  | > 40 |  | > 40 |  | > 40 |  |  | >40 | >40 |  | IC50 (HEp-2 [1]): Not Active; IC50 (HeLa [2]): Not Active; IC50 (Vero [3]): Not Active; IC50 (HEp-2 [5]): Not Active; IC50 (MCF7 [7]): Not Active; IC50 (MCF7 [8]): Not Active; IC50 (A549 [9]): Not Active; IC50 (Vero [11]): Not Active; IC50 (HeLa [12]): Not Active
CC(C)c1cc2c(c(O)c1O)[C@@]1(C(=O)O)CCCC(C)(C)[C@@H]1C[C@H]2Sc1ccccc1 | 4.72 | 5.32 |  | 5.21 |  |  |  |  |  | 4.82 |  |  |  |  |  |  | 4.68 |  |  | 4.95 | 
CO/N=C(\C(=O)N[C@@H]1C(=O)N2C(C(=O)O)=C(COC(C)=O)CS[C@H]12)c1csc(N)n1 [CEFOTAXIME] |  |  | > 40 |  | > 40 | > 40 |  |  |  |  | > 40 |  | > 40 |  | > 40 |  |  |  |  |  | MIC (Bacillus cereus; Bacillus cereus, ATCC 21772, 24 h): 10 µg/mL (≈ 22 µM); MIC ([4]; Staphylococcus epidermidis, ATCC 14990, 24 h, read-out: MIC): 2.5 µg/mL (≈ 5.49 µM); MIC (Bacillus subtilis; Bacillus subtilis, ATCC 6051, 24 h, read-out: MIC): 8 µg/mL (≈ 17.6 µM); MIC (Staphylococcus aureus; Staphylococcus aureus, ATCC 6538, 24 h, read-out: MIC): 1.25 µg/mL (≈ 2.74 µM)
CC(C)C1=CC2=C(C(=O)C1=O)[C@@]13CCCC(C)(C)[C@@H]1[C@@H](O)[C@@H]2OC3=O [ISOROSMAQUINONE] | 4.41 | 4.60 |  | < 4.22 |  |  |  |  |  | 4.40 |  |  |  |  |  |  | < 4.22 |  |  | 4.51 | 
Sc1ncnc2nc[nH]c12 [MERCAPTOPURINE ANHYDROUS] | 3.50 | 5.54 |  | 4.17 |  |  |  |  |  | 3.37 |  | 5.24 |  | 5.85 |  | 4.31 | 3.93 |  |  | 5.39 | pIC50 (A549 [10]): 4.33
